Screening data: PubChem BioAssay, Broad Institute
Rows were chosen to be rich in hits. Some 2.7% of all compounds tested hit in one or more screens of this group.
CFTR F508del cor: CFTR F508del correction in bronchial cells; AID 720511; activity (quench increase), % at 7.58 µM; CFBE cells, YFP halide quenching; stimulated with forskolin plus potentiator P3; % fluorescence drop versus neutral controls; 0.36% of 350,000 active;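 active = mean added fluorescence quench of at least 8% versus neutral control, with both replicates also reaching 8%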;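 note: cells transiently co-express mutant CFTR-F508del with the halide-sensitive YFP; corrector assay measuring rescue of mutant channel to the surface after 24 h compound exposure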
E-selectin induc: induces E-selectin expression in human endothelial cells. P16581. activation, % at 7.58 µM. 0.37% of 260,000 active. HUVEC E-selectin immunofluorescence imaging; normalized: neutral wells 0, TNF-alpha wells 100. AID 686992;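 active = mean E-selectin-positive cell signal at least 10% of the positive control, reached in at least 60% of replicates, without over 20% cell loss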
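Read-out basis: % PE-positive cells; Test system: HUVEC primary endothelial cells; Technique: immunofluorescence imaging; Dosing: single-point compound dose.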
FGF22 binding: shifts melting point of recombinant human FGF22 | recombinant FGF22 thermal shift, SYPRO orange fluorescence; percent of sucrose octasulfate shift, DMSO zero | Q9HCT0 | AID 651658 | 1.5% of 340,000 active | activity (Tm shift, normalised), % at 9.99 µM;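 active = mean Tm shift, scaled 0 neutral to 100 positive control, at about 1.3% or above, every replicate too, limit read from the data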
Target sequence (Q9HCT0 whole entry, looked up): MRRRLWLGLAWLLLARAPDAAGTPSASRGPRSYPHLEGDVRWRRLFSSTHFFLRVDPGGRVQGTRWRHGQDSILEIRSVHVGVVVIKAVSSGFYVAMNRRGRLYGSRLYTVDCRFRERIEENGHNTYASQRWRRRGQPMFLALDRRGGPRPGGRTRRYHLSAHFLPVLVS
Env fusion inh: HIV envelope-mediated fusion inhibition; inhibition, % at 12.3 µM; HeLa-JRFL Env/CEM21 cell fusion, luciferase; 1.1% of 360,000 active;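 active = mean replicate inhibition score of at least 50 and every replicate individually at or above 50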;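 note: 0% = plate neutral controls and 100% = maraviroc near 300 nM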
S100A4 MyoIIA: S100A4-myosin IIA interaction inhibition; P26447; S100A4/TAMRA-MyoIIA peptide fluorescence polarization; inhibition, % at 10.7 µM; 0.14% of 360,000 active;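 active = mean inhibition of at least 70% across replicates, with every replicate also reaching that level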
Target sequence (P26447 whole entry, looked up): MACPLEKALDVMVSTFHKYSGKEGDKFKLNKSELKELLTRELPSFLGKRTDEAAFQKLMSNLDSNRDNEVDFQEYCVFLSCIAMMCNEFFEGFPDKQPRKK
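Assay system: human S100A4 monomer with TAMRA-labelled myosin IIA peptide / Buffer or medium: Calcium-containing HEPES buffer, pH 7.2 / Reagent: TAMRA-labelled myosin IIA heavy-chain peptide probe, 5 nM / Compound: one dose per compound / Timing: polarization read 5 min after assay mix addition, stable 5–60 min / Benchmarks: neutral control DMSO, positive control TFP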
The depositor's hits bear a star; / = no result shown; [ ] = remark or other dose.

SMILES	CFTR F508del cor	E-selectin induc	FGF22 binding	Env fusion inh	S100A4 MyoIIA
COc1ccc(CCNC(=O)[C@@H]2c3ccccc3C(=O)N(CC34CC5CC(CC(C5)C3)C4)[C@H]2c2ccc(CO)cc2)cc1	1	/	-1	40[16.7 µM]	7
COc1ccc(S(=O)(=O)N(C)C[C@H]2Oc3c(NC(=O)c4ccc(-c5nccs5)cc4)cccc3C(=O)N([C@@H](C)CO)C[C@H]2C)cc1	2	/	0	-8[16.7 µM]	-48
Cc1cccc(COC[C@H](Cc2ccccc2)N2CCN(C(=O)c3cccc(Cl)c3)CCC2=O)c1	0	0	0	75*	-2
COc1ccc(S(=O)(=O)N(C)C[C@H]2Oc3c(NC(=O)NC(C)C)cccc3C(=O)N([C@H](C)CO)C[C@H]2C)cc1	-3	-3	0	-33[16.7 µM]	-6
C[C@H](CO)N1C[C@H](C)[C@H](CN(C)Cc2ccncc2)Oc2ncc(C#Cc3ccncc3)cc2C1=O	-2	0	/	2[16.7 µM]	/
Cc1ccccc1Cn1cnc2ccccc2c1=O	/	/	0	-26	-2
CC(=O)N1[C@H](C(=O)NCCCN(C)C)[C@@H](CO)[C@@H]2Cn3c(ccc(-c4cccc(F)c4)c3=O)[C@@H]21	/	-1	0	5[16.7 µM]	101*
COc1cccc(C2NC(=S)NC(C)=C2C(=O)c2ccccc2)c1OC (configuration not stated)	2	/	43*	-2	-9
CC(=O)OCC(=O)C1=CCC2C3CCC4=CC(=O)C=CC4(C)C3(F)C(OC(C)=O)CC12C (configuration not stated)	-3	/	43*	-15	-1
CN(Cc1ccc(F)cc1)C(=O)c1cccc(S(=O)(=O)N2CCN(Cc3ccccc3)CC2)c1	3	1	-1	3	-1
COc1ccc2c(c1)-c1c(sn(-c3ccccc3)c1=S)C(C)(C)N2	/	0	/	22	/
CCc1cccc(NC(=O)CCc2nc3sc4c(c3c(=O)[nH]2)CCCC4)c1	-1	84*	0	10	-7
NS(=O)(=O)c1ccc(N=Nc2ccc(O)c3ncccc23)cc1	3	0	-1	61*	-3
C/C(=N/NS(=O)(=O)c1ccc(CC(C)C)cc1)c1ccncc1	0	0	0	65*	-2
CCCNC(=O)Nc1ccc2c(c1)C(=O)N(C)C[C@@H](OC)[C@H](C)CN(CCC(F)(F)F)[C@@H](C)CO2	-2	0	/	/	/
CC(=O)c1sc(-c2ccccc2)cc1N	-4	0	0	-11	7
Cc1ccc(NC(=S)N(Cc2cccc(Br)c2)CC2CCC(C(=O)O)CC2)cc1 (configuration not stated)	0	/	8.2*	-3	0
CSCCC(NC(=O)c1ccc(C(C)(C)C)cc1)C(=O)O (configuration not stated)	-2	/	44*	14	3
COc1cc(C2CC(=O)N(c3ccc(C)cc3)C(=O)C2)cc(OC)c1OC	10*	/	0	-150	-5
COc1ccc(C=Nc2ccc3[nH]ncc3c2)c(O)c1	-1	/	43*	9	1
C[C@H](CO)N1C[C@H](C)[C@H](CN(C)CC2CCCCC2)Oc2ccc(NC(=O)Cn3cnnn3)cc2C1=O	1	-1	0	-8[16.7 µM]	-8
O=S(=O)(c1ccc(Cl)cc1)N1CCC(O)(CN2CCN(Cc3ccccc3)CC2)CC1	1	/	/	1	-8
O=C(COC(=O)c1ccc(OC(F)(F)F)cc1)NCCN1C(=O)CSC1=O	-2	/	0	-1	4
C/C=C/c1cnc2c(c1)C(=O)N([C@H](C)CO)C[C@@H](C)[C@H](CN(C)C(=O)c1ccc3c(c1)OCO3)O2	-2	0	0	-1[16.7 µM]	-25
C[C@H]1CN([C@@H](C)CO)C(=O)c2cc(NC(=O)C3CC3)ccc2O[C@@H]1CN(C)CC1CCCCC1	-1	0	0	-7[16.7 µM]	5
SMILES	CFTR F508del cor	E-selectin induc	FGF22 binding	Env fusion inh	S100A4 MyoIIA
O=C1CCCc2[nH]c(-c3ccccc3)nc21	-1	/	43*	-158	-3
O=C(CSc1nc(C2CCCCC2)nc2ccccc12)NCc1ccc2c(c1)OCO2	2	/	44*	5	3
N/C(=N\OC(=O)c1ccc(=O)n(Cc2ccccc2)c1)c1ccccn1	1	/	43*	-25	0
C[C@@H]1CN([C@H](C)CO)C(=O)c2cc(NC(=O)Nc3cccc4ccccc34)ccc2O[C@@H](C)CCCCO[C@H]1CN(C)C(=O)C1CCCCC1	0	0	-1	17[16.7 µM]	-24
C[C@@H]1CN([C@@H](C)CO)C(=O)Cc2cc(NC(=O)Cn3cnnn3)ccc2O[C@@H]1CN(C)C(=O)Nc1ccc(F)cc1	0	-3	/	-9[16.7 µM]	/
COC(=O)[C@H](Cc1ccccc1)N(C)S(=O)(=O)c1cccc(S(=O)(=O)N(C)[C@@H](Cc2ccccc2)C(=O)OC)c1	4	0	0	9	0
CC(=O)NS(=O)(=O)c1ccc(NC(=S)NC(=O)C2CCC2)cc1	1	0	0	6	0
O=C1Nc2c(Cl)cc(Cl)cc2C12Nc1ccccc1S2 (configuration not stated)	-3	0	0	55*	0
COc1ccc(CN(C)CC(=O)Nc2ccccc2C(F)(F)F)c(OC)c1	/	0	/	16	/
O=C(CSc1nc(-c2ccco2)cc(C(F)(F)F)n1)NCCCn1ccnc1	-3	0	0	-8	8
COc1ccc(CN(C)C(=O)CCc2ccc(S(=O)(=O)N3CCCCCC3)cc2)c(OC)c1	-5	0	0	/	-8
C[C@@H]1CN([C@H](C)CO)C(=O)Cc2cc(NC(=O)CCN3CCOCC3)ccc2O[C@@H]1CN(C)S(=O)(=O)c1ccc(F)cc1	0	0	0	/	-8
C[C@H](CO)N1C[C@H](C)[C@H](CN(C)C(=O)CC2CC2)Oc2cc(C#CC3CC3)ccc2S1(=O)=O	-2	1	0	19[16.7 µM]	-4
O=C(CNC(=O)c1cccc(Br)c1)N/N=C/c1ccc[nH]1	1	/	43*	4	-1
CC(=O)Nc1cccc(C(=O)OCc2ccc([N+](=O)[O-])cc2)c1	-3	/	43*	-3	-44
